# From ChEMBL document CHEMBL1140145, “Identification of non-nucleoside DNA synthesis inhibitors of vaccinia virus by high-throughput screening” (J Med Chem, 2008)
# The source made the active and inactive calls. The calls are words filed in the database; no cut-off is given here.
# What was measured:
# Vaccinia virus [1] = experiment: Inhibition of Vaccinia virus DNA synthesis in by rapid plate assay; format: functional, organism-based; conditions: Orthopoxvirus vaccinia
# [2] = Cytotoxicity against african green monkey BSC1 cells after 20 hrs WST-1 based assay; format: cell-based, BSC-1; conditions: chlorocebus aethiops, read-out: TC50
# How it was run: (§1)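 Uninfected BS-C-1 cells in phenol red-free medium, seeded 5000 (20 h), 1000 (3-day) or 200 (5-day) cells/well, exposed next day to compound in two-fold serial dilutions (top 200 µM; 1% DMSO final) at 37°C. WST-1 added 30 min, A450 read. Triplicates; percent cytotoxicity vs DMSO fitted four-parameter sigmoidal for TC50.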
# Vaccinia virus [3] = experiment: Antiviral activity against Vaccinia virus WR in BSC1 cells assessed as reduction in plaque formation after 20 hrs; format: functional, organism-based; conditions: Orthopoxvirus vaccinia, BSC-1, 20 h
# Vaccinia virus [4] = experiment: Antiviral activity against Vaccinia virus WR in BSC1 cells assessed as protection from virus-induced lysis of cell monolayer after 20 hrs; format: functional, organism-based; conditions: Orthopoxvirus vaccinia, BSC-1, 20 h
# Vaccinia virus [5] = experiment: Antiviral activity against Vaccinia virus WR in BSC1 cells assessed as retention of antiviral potency by measuring exogenous double stranded DNA trapping; format: functional, organism-based; conditions: Orthopoxvirus vaccinia, BSC-1
# Vaccinia virus [6] = experiment: Antiviral activity against Vaccinia virus WR in BSC1 cells assessed as reduction in plaque formation up to 200 uM after 20 hrs; format: functional, organism-based; conditions: Orthopoxvirus vaccinia, BSC-1
# Vaccinia virus [7] = experiment: Antiviral activity against Vaccinia virus WR in BSC1 cells assessed as protection from virus-induced lysis of cell monolayer up to 200 uM after 20 hrs; format: functional, organism-based; conditions: Orthopoxvirus vaccinia, BSC-1
# [8] = Cytotoxicity against african green monkey BSC1 cells up to 200 uM after 20 to 120 hrs WST-1 based assay; format: cell-based; conditions: chlorocebus aethiops, bsc-1; how it was run: as §1
SMILES,IC50 (Vaccinia virus [1]) [µM],CC50 at 20 h [2] [µM],EC50 (Vaccinia virus [3]) [µM],EC50 (Vaccinia virus [4]) [µM],Activity (Vaccinia virus [5]),Activity (Vaccinia virus [6]),Activity (Vaccinia virus [7]),Activity [8]
O=C(O)c1cc(Cc2ccc(O)c(C(=O)O)c2)ccc1O,51,> 200,–,–,–,–,–,–
COc1ccc(Nc2nc(N3CCN(C)CC3)nc3ccccc23)c(OC)c1,–,192,40,18,inactive,–,–,–
CCN1CCCC1CNC(=O)c1cc2c(=O)n(C)c3ccccc3c2n1C (stereo not drawn),–,135,100,98,inactive,–,–,–
CCN1/C(=C/c2ccc3ccccc3[n+]2CC)Sc2cc(NC(C)=O)ccc21,15,> 200,200,–,–,–,–,–
CCOC(=O)c1cnc2c(C)c(C)ccc2c1NCCCN(C)C,5,–,–,–,–,inactive,inactive,Toxic
CN(C)/C=C/C=C1C(=O)CCCC1=O,86,> 200,–,–,–,–,–,–
Cc1nc2ccccc2c2oc(C(=O)NCCN(C)C3CCCCC3)cc12,–,143,25,41,inactive,–,–,–
CC(C)c1ccc(C2Nc3ccc(C(=O)O)cc3C3C=CCC32)cc1 (stereo not drawn),100,> 200,100,–,–,–,–,–
Cc1ccc2oc(=O)c3cc(C(=O)NCCN4CCCCC4C)sc3c2c1 (stereo not drawn),25,147,50,–,–,–,–,–
CCN(CC)Cn1nc2c3c(cccc3c1=O)-c1ccccc1-2,25,133,25,14,inactive,–,–,–
Cc1cc(OCC(=O)NC(Cc2c[nH]c3ccccc23)C(=O)O)cc(C)c1Cl (stereo not drawn),73,> 200,200,–,–,–,–,–
COC(=O)C(C(=O)OC)C(Nc1ccccc1)c1ccccc1 (stereo not drawn),638,> 200,–,–,–,–,–,–
CN1CCN(c2cc(-c3ccc(F)cc3)nc(-c3ccccc3)n2)CC1,–,23,6,12,inactive,–,–,–
Cc1cc2c(cc3c(=O)n(CC(=O)NCCN4CCOCC4)ncn32)s1,–,100,25,23,inactive,–,–,–
CCOC(=O)c1cc(-c2ccccc2)n(-c2ccc(C(=O)O)cc2)c1C,120,> 200,100,–,–,–,–,–
Cc1c(C)n(CCN(C)C)c2ccc(C(=O)OCCN(C)C)cc12 [AMINDOCATE],26,> 200,75,–,–,–,–,–

SMILES,IC50 (Vaccinia virus [1]) [µM],CC50 at 20 h [2] [µM],EC50 (Vaccinia virus [3]) [µM],EC50 (Vaccinia virus [4]) [µM],Activity (Vaccinia virus [5]),Activity (Vaccinia virus [6]),Activity (Vaccinia virus [7]),Activity [8]
Cc1ccc(C)n1-c1cccc(C(=O)O)c1,100,> 200,–,–,–,–,–,–
CN(C)CCOC(=O)c1ccc2[nH]c3c(c2c1)CSCC3 [TIPINDOLE],115,> 200,100,–,–,–,–,–
C[n+]1ccc(/C=C/c2ccc3c(c2)OCO3)c2ccccc21,24,> 200,75,–,–,–,–,–
O=C1N=C(Nc2cccc(C(=O)O)c2)S/C1=C\c1ccc(-c2ccc(C(=O)O)cc2)o1,30,> 200,–,–,–,–,–,–
COc1ccc2cc3cc(C(=O)NCCN(C)C)oc3nc2c1,–,> 200,75,–,–,–,–,–
CN(C)Cc1ccc2ccc3cccc4ccc1c2c34,–,20,10,25,inactive,–,–,–
CCN1C(=O)/C(=C\C=C\c2ccco2)C(=O)NC1=S,160,72,12,–,–,–,–,–
OCC(O)Cn1c2ccc(Br)cc2c2cc(Br)ccc21 (stereo not drawn),–,29,10,23,inactive,–,–,–
CN(C)CC(O)Cn1c2ccc(Cl)cc2c2cc(Cl)ccc21 (stereo not drawn),12,17,10,–,–,–,–,–
CC1=NN(c2ccccc2)C(=O)/C1=C\c1cn(CC(O)CN2CCCCC2)c2ccccc12 (stereo not drawn),24,79,25,–,–,–,–,–
CN(C)CCCNc1c2c(nc3ccccc13)CCC2,32,172,50,–,–,–,–,–
O=C1/C(=C/c2ccc(Br)o2)CC/C1=C\c1ccc(Br)o1,95,> 200,–,–,–,–,–,–
Oc1ccc(C2(c3ccc(O)cc3)CCCC2)cc1,71,35,75,–,–,–,–,–
CN(C)CCNC(=O)c1cc2c(s1)-c1ccc(Cl)cc1SC2,37,3.9,5,–,–,–,–,–
CCOC(=O)c1c(NC(=O)/C=C/C(=O)O)sc(C)c1-c1ccccc1,374,159,25,30,Active,–,–,–
CCS(=O)(=O)N1CCN=C1SCc1ccc(Cl)cc1Cl,188,166,25,90,Active,–,–,–
